Assay results published in ChEMBL document CHEMBL1255405 (Antimicrob Agents Chemother, 2010).

How the values were obtained:
[1] = Apparent oral clearance in Papua new Guinean women in second or third trimester of pregnancy using pharmacokinetic final covariate model at 450 mg/day, po administered as three divided doses in presence of sulfadoxine-pyrimethamine by HPLC method; format: ADME, organism-based; details: female, human, in vivo
Summary of the method: (§1)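 Papua New Guinean women in the second or third trimester of pregnancy (n=30) and age-matched nonpregnant women (n=30) took CQ 450 mg (8.5 mg/kg/day) as whole tablets with water once daily for 3 days, plus single-dose sulfadoxine-pyrimethamine, without fasting. Plasma was sampled from baseline to 72 h and on days 7–42. CQ and DECQ were measured by HPLC (UV 340 nm) and analysed by population PK modelling, with weight-allometric scaling expressed relative to F.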

[2] = system: Homo sapiens; assay: Central compartment volume of distribution in Papua new Guinean women in second or third trimester of pregnancy using pharmacokinetic base model at 450 mg/day, po administered as three divided doses in presence of sulfadoxine-pyrimethamine by HPLC method; format: ADME, organism-based; details: in vivo; summary of the method: as §1
[3] = system: Homo sapiens; assay: Central compartment volume of distribution in Papua new Guinean women in second or third trimester of pregnancy using pharmacokinetic final covariate model at 450 mg/day, po administered as three divided doses in presence of sulfadoxine-pyrimethamine by HPLC method; format: ADME, organism-based; details: in vivo; summary of the method: as §1
[4] = system: Homo sapiens; assay: Peripheral compartment volume of distribution in Papua new Guinean women in second or third trimester of pregnancy using pharmacokinetic base model at 450 mg/day, po administered as three divided doses in presence of sulfadoxine-pyrimethamine by HPLC method; format: ADME, organism-based; details: in vivo; summary of the method: as §1
[5] = system: Homo sapiens; assay: Peripheral compartment volume of distribution in Papua new Guinean women in second or third trimester of pregnancy using pharmacokinetic final covariate model at 450 mg/day, po administered as three divided doses in presence of sulfadoxine-pyrimethamine by HPLC method; format: ADME, organism-based; details: in vivo; summary of the method: as §1
[6] = system: Homo sapiens; assay: Central compartment volume of distribution in Papua new Guinean women in second or third trimester of pregnancy using pharmacokinetic base model assessed as monodesethychloroquine at 450 mg/day, po administered as three divided doses in presence of sulfadoxine-pyrimethamine by HPLC method; format: ADME, organism-based; details: in vivo; summary of the method: as §1
[7] = system: Homo sapiens; assay: (§2) Central compartment volume of distribution in Papua new Guinean women in second or third trimester of pregnancy using pharmacokinetic final covariate model assessed as monodesethychloroquine at 450 mg/day, po administered as three divided doses in presence of sulfadoxine-pyrimethamine by HPLC method; format: ADME, organism-based; details: in vivo; summary of the method: as §1
[8] = system: Homo sapiens; assay: Peripheral compartment volume of distribution in Papua new Guinean women in second or third trimester of pregnancy using pharmacokinetic base model assessed as monodesethychloroquine at 450 mg/day, po administered as three divided doses in presence of sulfadoxine-pyrimethamine by HPLC method; format: ADME, organism-based; details: in vivo; summary of the method: as §1
[9] = system: Homo sapiens; assay: as §2, with “Peripheral” for “Central”; format: ADME, organism-based; details: in vivo; summary of the method: as §1
[10] = Cmax in women at 450 mg/day, po administered as three divided doses by HPLC method; format: ADME, organism-based; design: dose 450 mg/day, route oral; details: female, human, in vivo
Summary of the method: (§3)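 Simulated values, not observed data. Final population PK model parameters were applied in NONMEM to hypothetical pregnant and nonpregnant women (n=1,000 each) generated with mvtnorm, with covariates such as weight drawn from the original subjects. Cmax, Tmax and AUC0-∞ of CQ and DECQ were derived for a range of plausible CQ regimens.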

[11] = Cmax in Papua new Guinean pregnant women at 450 mg/day, po administered as three divided doses by HPLC method; format: ADME, organism-based; design: dose 450 mg/day, route oral; details: female, human, in vivo; summary of the method: as §3
[12] = Cmax in Papua new Guinean pregnant women at 600 mg/day, po administered as three divided doses by HPLC method; format: ADME, organism-based; design: dose 600 mg/day, route oral; details: female, human, in vivo; summary of the method: as §3
[13] = Cmax in Papua new Guinean pregnant women at 750 mg/day, po administered as three divided doses by HPLC method; format: ADME, organism-based; design: dose 750 mg/day, route oral; details: female, human, in vivo; summary of the method: as §3
[14] = AUC (0 to infinity) in women at 450 mg/day, po administered as three divided doses by HPLC method; format: ADME, organism-based; design: dose 450 mg/day, time infinity, route oral; details: female, human, plasma; summary of the method: as §1
[15] = AUC (0 to infinity) in Papua new Guinean pregnant women at 450 mg/day, po administered as three divided doses by HPLC method; format: ADME, organism-based; design: dose 450 mg/day, time infinity, route oral; details: female, human, plasma; summary of the method: as §1
[16] = AUC (0 to infinity) in Papua new Guinean pregnant women at 600 mg/day, po administered as three divided doses by HPLC method; format: ADME, organism-based; design: dose 600 mg/day, time infinity, route oral; details: female, human, plasma; summary of the method: as §3
[17] = AUC (0 to infinity) in Papua new Guinean pregnant women at 750 mg/day, po administered as three divided doses by HPLC method; format: ADME, organism-based; design: dose 750 mg/day, route oral, time infinity; details: female, human, plasma; summary of the method: as §3
[18] = system: Homo sapiens; assay: Cmax in women assessed as monodesethychloroquine at 450 mg/day, po administered as three divided doses by HPLC method; format: ADME, organism-based; design: dose 450 mg/day, route oral; details: in vivo; summary of the method: as §3
[19] = system: Homo sapiens; assay: Cmax in Papua new Guinean pregnant women assessed as monodesethychloroquine at 450 mg/day, po administered as three divided doses by HPLC method; format: ADME, organism-based; design: dose 450 mg/day, route oral; details: in vivo; summary of the method: as §3
[20] = system: Homo sapiens; assay: Cmax in Papua new Guinean pregnant women assessed as monodesethychloroquine at 600 mg/day, po administered as three divided doses by HPLC method; format: ADME, organism-based; design: dose 600 mg/day, route oral; details: in vivo; summary of the method: as §3
[21] = system: Homo sapiens; assay: Cmax in Papua new Guinean pregnant women assessed as monodesethychloroquine at 750 mg/day, po administered as three divided doses by HPLC method; format: ADME, organism-based; design: dose 750 mg/day, route oral; details: in vivo; summary of the method: as §3
[22] = system: Homo sapiens; assay: AUC (0 to infinity) in women assessed as monodesethychloroquine at 450 mg/day, po administered as three divided doses by HPLC method; format: ADME, organism-based, Plasma; design: dose 450 mg/day, route oral, time infinity; details: in vivo; summary of the method: as §1
[23] = system: Homo sapiens; assay: AUC (0 to infinity) in Papua new Guinean pregnant women assessed as monodesethychloroquine at 450 mg/day, po administered as three divided doses by HPLC method; format: ADME, organism-based, Plasma; design: dose 450 mg/day, route oral, time infinity; details: in vivo; summary of the method: as §1
[24] = system: Homo sapiens; assay: AUC (0 to infinity) in Papua new Guinean pregnant women assessed as monodesethychloroquine at 600 mg/day, po administered as three divided doses by HPLC method; format: ADME, organism-based, Plasma; design: dose 600 mg/day, time infinity, route oral; details: in vivo; summary of the method: as §3
[25] = system: Homo sapiens; assay: AUC (0 to infinity) in Papua new Guinean pregnant women assessed as monodesethychloroquine at 750 mg/day, po administered as three divided doses by HPLC method; format: ADME, organism-based, Plasma; design: dose 750 mg/day, time infinity, route oral; details: in vivo; summary of the method: as §3
[26] = Apparent oral clearance in Papua new Guinean women in second or third trimester of pregnancy using pharmacokinetic base model at 450 mg/day, po administered as three divided doses in presence of sulfadoxine-pyrimethamine by HPLC method; format: ADME, organism-based; details: female, human, in vivo; summary of the method: as §1

For `CCN(CC)CCCC(C)Nc1ccnc2cc(Cl)ccc12` (stereo unspecified) [CHLOROQUINE], the CL/F [1] was 488 mL/min, the Vc/F [2] was 4160 L and the Vc/F [3] was 4220 L. The Vp/F [4] was 5200 L, the Vp/F [5] was 5190 L and the Vc/F [6] was 39.9 L. It also gave a Vc/F [7] of 40 L, a Vp/F [8] of 812 L and a Vp/F [9] of 840 L. For the same compound, the Cmax [10] was 376 ng/mL, the Cmax [11] was 296 ng/mL and the Cmax [12] was 395 ng/mL. For the same compound, the Cmax [13] was 494 ng/mL, the AUC(0-inf) [14] was 50000 ng·h/mL and the AUC(0-inf) [15] was 35700 ng·h/mL. For the same compound, the AUC(0-inf) [16] was 47500 ng·h/mL, the AUC(0-inf) [17] was 59400 ng·h/mL and the Cmax [18] was 186 ng/mL. For the same compound, the Cmax [19] was 139 ng/mL, the Cmax [20] was 185 ng/mL and the Cmax [21] was 232 ng/mL. It also gave an AUC [22] of 41255 ng·h/mL, an AUC [23] of 23876 ng·h/mL and an AUC [24] of 31835 ng·h/mL. The AUC [25] was 39793 ng·h/mL and the CL/F [26] was 568 mL/min.
